IDH1 R132H inh = inhibitors of human IDH1 R132H; O75874; IDH1 R132H reductase, diaphorase/resazurin fluorescence, 60 min; inhibition, % at 10 µM; actives 0.18% (n = 70,000); AID 624101; in the data active = inhibition above about 34%; inconclusive = no clear call, values can overlap the other calls; inactive = below about 11%;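 note: 0% = DMSO and 100% = no enzyme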
Pf Dd2 growth = P. falciparum Dd2 growth inhibition; SYBR Green, 72 h; hits give low values; activity change, % at 10 µM; actives 2.3% (n = 94,000); AID 1159554; in the data active = activity change below about -80%; inconclusive = no clear call, values can overlap the other calls
GASC1 inh = KDM4C (human) demethylase inhibition. GST-KDM4C 2-372, H3K9me3 peptide, LANCE TR-FRET. Q9H3R0. inhibition, % at 12.5 µM. actives 0.15% (n = 96,000);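 active = mean replicate inhibition above about 25%, with at least 55% of replicates also reaching it, limit read from the data, passing the limit was not always enough; inconclusive = only one of those two conditions met; inactive = neither condition met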
Target sequence (Q9H3R0 2-372 limits assumed): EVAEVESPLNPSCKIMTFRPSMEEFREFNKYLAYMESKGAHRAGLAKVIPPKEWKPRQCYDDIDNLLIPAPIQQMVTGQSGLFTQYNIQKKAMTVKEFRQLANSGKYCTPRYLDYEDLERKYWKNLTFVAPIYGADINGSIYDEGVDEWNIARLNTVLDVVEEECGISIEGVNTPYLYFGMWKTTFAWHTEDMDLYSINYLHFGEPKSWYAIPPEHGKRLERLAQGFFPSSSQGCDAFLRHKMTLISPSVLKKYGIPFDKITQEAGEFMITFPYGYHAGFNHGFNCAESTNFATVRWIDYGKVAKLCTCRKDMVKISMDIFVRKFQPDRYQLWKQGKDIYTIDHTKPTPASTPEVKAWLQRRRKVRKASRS
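System: N-terminal GST-fused human GASC-1 (KDM4C) fragment, residues 2-372; amount: enzyme final amount 10 nM; incubation: reaction 30 min RT, detection step 1 h RT; medium: HEPES buffer, pH 7.5, plus ascorbate; technique: LANCE TR-FRET, Eu antibody, ULight-streptavidin, EDTA, ex 340 nm, em 618/671 nm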
T cruzi growth = T. cruzi proliferation inhibition. T. cruzi beta-gal in NIH3T3, GalScreen luminescence, 90 h. inhibition, % at 8.34 µM. actives 5.9% (n = 77,000). AID 624255;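 active = mean inhibition above about 93%, with at least 55% of replicates each passing it, limit read from the data, passing the limit was not always enough; inconclusive = only one of those two conditions holds; inactive = neither condition holds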
* hit, by the source's call; ? = inconclusive; . = no result shown; ! = not confirmed by another sample. Rows were chosen to be rich in hits. Some 5.9% of all compounds tested hit in one or more screens of this group.

SMILES	IDH1 R132H inh	Pf Dd2 growth	GASC1 inh	T cruzi growth
C[C@@H]1CN([C@@H](C)CO)C(=O)c2cccc(NC(=O)C3CCOCC3)c2O[C@H]1CN(C)Cc1ccc2c(c1)OCO2	2.7	7.5	15.7	-5.8
COc1ccc(NC(=O)N(C)C[C@H]2Oc3ccc(NC(=O)Nc4ccc(F)cc4)cc3CC(=O)N([C@H](C)CO)C[C@H]2C)cc1	.	9.5	12.3	26.0
C[C@@H]1CN([C@@H](C)CO)S(=O)(=O)c2ccc(-c3cccc(C#N)c3)cc2O[C@H]1CN(C)C(=O)c1ccncc1	-3.5	-27.5	1.4	.
CCCNC(=O)N(C)C[C@@H]1Oc2cc(-c3ccncc3)ccc2S(=O)(=O)N([C@H](C)CO)C[C@@H]1C	1.2	-15.7	3.3	38.1
CC(=O)N(C)C[C@H]1Oc2cc(C#CCC3CCCC3)ccc2S(=O)(=O)N([C@H](C)CO)C[C@H]1C	0.9	-25.2	4.1	33.8
Cc1ccccc1-c1cnc2c(c1)C(=O)N([C@@H](C)CO)C[C@H](C)[C@H](CN(C)Cc1ccccc1F)O2	0.9	-24.7	0.4	48.8
CCCN(C)C[C@H]1Oc2ncc(C#Cc3ccc(F)cc3)cc2C(=O)N([C@@H](C)CO)C[C@H]1C	-0.6	-86.3*	-2.4	92.1
COc1ccc2c3c([nH]c2c1)[C@@H](CO)N(S(C)(=O)=O)CC31CCN(C(=O)Nc2ccccc2)CC1	.	-51.2	-0.6	.
C/C=C/c1ccc([C@@H]2[C@H](CO)N(CC3CC3)C23CN(C(=O)c2ccc4c(c2)OCO4)C3)cc1	.	-82.5*	-0.8	.
N#Cc1cccc(-c2ccc3c(c2)[C@@H]2[C@@H](CCN2C(=O)c2ccncc2)[C@H](CO)N3)c1	.	-38.8	-1.2	62.1
C[C@H]1CN([C@@H](C)CO)C(=O)c2cccc(NC(=O)c3nc4ccccc4s3)c2O[C@H]1CN(C)Cc1ccc(C(=O)Nc2ccccc2N)cc1	.	-91.2*	-1.2	97.2*
C[C@@H]1CN([C@H](C)CO)C(=O)c2cccc(NC(=O)CCCCCC(=O)Nc3ccccc3N)c2O[C@H]1CN(C)Cc1ccc2c(c1)OCO2	0.1	-90.5*	-0.2	.
COc1cccc(NC(=O)N(C)C[C@@H]2Oc3cc(/C=C/c4ccccc4)ccc3S(=O)(=O)N([C@H](C)CO)C[C@H]2C)c1	1.8	-47.9	-0.8	.
CCC(=O)N(C)C[C@H]1Oc2cc(-c3ccccc3OC)ccc2S(=O)(=O)N([C@H](C)CO)C[C@H]1C	-1.6	-35.4	0.9	60.4
C[C@@H]1CN([C@@H](C)CO)C(=O)c2c(c3ccccc3n2C)-c2ccccc2CO[C@@H]1CN(C)S(=O)(=O)c1ccc([N+](=O)[O-])cc1	.	-77.2	0.2	.
COc1ccccc1S(=O)(=O)N(C)C[C@@H]1OCc2ccccc2-c2c(n(C)c3ccccc23)C(=O)N([C@H](C)CO)C[C@@H]1C	.	-93.9*	-1.4	81.9
Cc1ccc(S(=O)(=O)N(C)C[C@H]2OCCCC[C@H](C)Oc3ccc(NC(=O)c4ccccc4)cc3C(=O)N([C@@H](C)CO)C[C@H]2C)cc1	.	-86.2*	0.3	-40.3
COc1ccc(NC(=O)N(C)C[C@H]2Oc3c(NC(=O)Nc4ccc5c(c4)OCO5)cccc3C(=O)N([C@@H](C)CO)C[C@H]2C)cc1	.	-85.7*	-2.6	-2.1
CCCN(C)C[C@H]1OCCCC[C@@H](C)Oc2ccc(NS(=O)(=O)c3ccc(C)cc3)cc2C(=O)N([C@H](C)CO)C[C@H]1C	.	-89.3*	-4.7	75.2
C[C@H](CO)N1C[C@H](C)[C@@H](CN(C)Cc2ccccc2)Oc2ccc(NC(=O)Nc3ccc(C(F)(F)F)cc3)cc2C1=O	3.2	-20.4	0.8	29.7
CCC(=O)NC[C@H]1[C@H](c2ccc(C3=CCCC3)cc2)[C@@H](CO)N1C(=O)C1CC1	.	-10.9	0.4	44.0
C[C@@H]1CCCCO[C@@H](CN(C)Cc2ccc(C(=O)Nc3ccccc3N)cc2)[C@@H](C)CN([C@H](C)CO)C(=O)c2cc(NC(=O)CCC(F)(F)F)ccc2O1	.	-91.8*	-0.4	.
COc1cccc(NC(=O)N2[C@@H](CO)[C@H](c3ccccc3)[C@@H]2CNCC(C)C)c1	.	-91.1*	-1.4	.
O=C(c1cnccn1)N1CC(=O)N2[C@@H](CO)[C@H](c3ccc(C#CCc4ccccc4)cc3)[C@@H]2C1	.	-88.1*	1.0	.
COCc1cn(CC[C@@H]2CC[C@H](NC(=O)CCN3CCCCC3)[C@@H](CO)O2)nn1	67.9*	5.9	67.1*	-26.7
SMILES	IDH1 R132H inh	Pf Dd2 growth	GASC1 inh	T cruzi growth
CO[C@H]1CN(C)C(=O)c2ccc(NC(=O)c3cccc(F)c3)cc2OC[C@H](C)N(C)C[C@H]1C	2.3	-52.1	37.7*	-36.2
COc1ccc(CN(C)C[C@@H]2OCCCC[C@H](C)Oc3ccc(NC(=O)Nc4ccc(F)cc4)cc3C(=O)N([C@H](C)CO)C[C@@H]2C)cc1	-0.2	-20.1	-0.4	64.5
COc1ccc2c3c(n(C)c2c1)[C@H](CO)NCC31CN(C(=O)c2ccccc2)C1	.	23.9	.	.
C[C@@H]1CN([C@@H](C)CO)C(=O)c2cc(NC(=O)CCC(F)(F)F)ccc2O[C@@H](C)CCCCO[C@H]1CN(C)C(=O)Nc1ccc(C(F)(F)F)cc1	-0.3	-31.2	-4.9	104.7
CCC(=O)Nc1ccc2c(c1)OC[C@@H](C)N(C(=O)c1cnccn1)C[C@@H](C)[C@H](OC)CN(C)C2=O	-0.1	22.7	0.6	-41.3
COc1ccc(NC(=O)Nc2ccc3c(c2)C(=O)N([C@H](C)CO)C[C@@H](C)[C@H](CN(C)S(=O)(=O)c2ccc(F)cc2)OCCCC[C@@H](C)O3)cc1	5.3	-81.6*	-2.5	118.1
C[C@@H]1CN([C@@H](C)CO)C(=O)c2cc(NC(=O)c3ccccc3)ccc2O[C@@H](C)CCCCO[C@@H]1CN(C)S(=O)(=O)c1ccc(F)cc1	.	-81.5*	.	.
C[C@@H]1CN([C@@H](C)CO)C(=O)c2cc(NC(=O)Nc3ccc(C(F)(F)F)cc3)ccc2O[C@@H](C)CCCCO[C@@H]1CN(C)S(=O)(=O)c1cccs1	1.9	-56.3	-0.9	37.5
COc1cc(CN2C[C@@H]3N[C@H](C2)C3c2ccc(/C=C/c3ccccc3)cc2)cc(OC)c1 (some centres not stated)	.	-88.3*!	-0.3	.
CN1c2ccc(C3=CCCCC3)cc2[C@@H]2[C@@H](CCN2S(=O)(=O)c2ccc(F)cc2)[C@H]1CO	.	-13.6	-0.2	71.5
Cc1cccc(-c2ccc([C@H]3[C@@H](CO)N4CCCCN(S(=O)(=O)c5cn(C)cn5)C[C@@H]34)cc2)c1	.	6.3	-2.0	-39.5
C[C@H](CO)N1C[C@H](C)[C@@H](CN(C)Cc2ccc(C(=O)Nc3ccccc3N)cc2)Oc2ccc(NS(=O)(=O)c3ccccc3)cc2CC1=O	-0.6	-83.4*	-2.0	61.5
O=C(c1ccc2c(c1)OCO2)N1CCCCN2[C@H](C1)[C@@H](c1ccc(-c3ccccc3)cc1)[C@@H]2CO	.	3.3	-0.5	87.5
C[C@@H]1CCCCO[C@@H](CN(C)Cc2ccc(Cl)c(Cl)c2)[C@H](C)CN([C@H](C)CO)C(=O)c2cc(NC(=O)Nc3ccc4c(c3)OCO4)ccc2O1	-0.8	-87.5*	-2.9	98.0
C[C@@H]1CN([C@H](C)CO)C(=O)c2cccc(NC(=O)Nc3cccc4ccccc34)c2O[C@@H]1CN(C)S(=O)(=O)c1ccccc1	.	-81.5*	2.0	24.0
